Experimental data from different studies.
Target: STE20-like serine/threonine-protein kinase (SLK, Homo sapiens, UniProt Q9H2G2)

O=C(Nc1c[nH]nc1C(=O)NC1CCNCC1)c1cc(F)cc(F)c1
remaining binding (binding; competition with immobilised ligand; 1 µM): 100%

O=C(NCCCN1CCOCC1)c1ccc(Nc2nccc(-c3cc4ccccc4s3)n2)cc1
remaining binding (binding; competition with immobilised ligand; 1 µM): 38%

C[C@H]1CCN(c2nccc(-c3cnn4ncccc34)n2)C1
remaining binding (binding; 1 µM): 96%

CNC(=O)[C@@H]1CC[C@@H](n2c(-c3ccc4cnccc4c3)nc3ccc(C(=O)NCc4cccc(C(N)=O)c4)cc32)C1
remaining binding (binding; competition with immobilised ligand; 1 µM): 95%

O=C(c1ccc(Nc2ncc(Cl)c(-c3ccc(Cl)s3)n2)cc1)N1CCC(N2CCCC2)CC1
remaining binding (binding; competition with immobilised ligand; 1 µM): 1.2%

N[C@@H]1CCN(c2nccc(-c3cnn4ncccc34)n2)C1
remaining binding (binding; 1 µM): 83%

Cc1nc(N2CC[C@@H](O)C2)ncc1-c1cc(C(F)(F)F)cc2[nH]ncc12
remaining binding (binding; competition with immobilised ligand; 1 µM): 98%

COc1cnc(Nc2cccc(S(N)(=O)=O)c2)nc1N1CCN(c2ccccc2)CC1
remaining binding (binding; competition with immobilised ligand; 1 µM): 99%

Cc1nc(Cc2cccc(C(F)(F)F)c2)sc1-c1ccc(C(N)=O)nc1
remaining binding (cell-free assay; competition with immobilised ligand; 1 µM): 100%

CN(C)c1nccc(-c2cnc3ncccn23)n1
remaining binding (binding; 1 µM): 100%

COc1ncc2cc3ccccc3nc2c1C#N
remaining binding (cell-free assay; competition with immobilised ligand; 5 µM): 89%

NS(=O)(=O)c1cc(NC(=O)Cc2ccccc2)ccc1Oc1cccc(Cl)c1
remaining binding (cell-free assay; competition with immobilised ligand; 1 µM): 66%

CN(c1nccc(-c2cnn3ncccc23)n1)C1CC1
remaining binding (binding; 1 µM): 100%

c1ccc(N2CCN(Cc3nc4ccccc4[nH]3)CC2)nc1
remaining binding (binding; competition with immobilised ligand; 1 µM): 93%

c1cnn2ncc(-c3ccnc(N4CCC45COC5)n3)c2c1
remaining binding (binding; 1 µM): 100%

FC(F)(F)Oc1cccc(-c2cnc3ccc(-c4ccncc4)nn23)c1
remaining binding (binding; competition with immobilised ligand; 5 µM): 7.8%

Cc1c(NC(=O)c2cc(C(N)=O)nc3cc(F)ccc23)c(C(F)(F)F)nn1Cc1ccc(C(C)(C)C)cc1
remaining binding (cell-free assay; competition with immobilised ligand; 1 µM): 100%

O=C(c1ccc(Nc2ncc(Cl)c(-c3cc4ccccc4s3)n2)cc1)N1CCC(N2CCCC2)CC1
remaining binding (binding; competition with immobilised ligand; 1 µM): 1.7%

Cc1cnn2ncc(-c3ccnc(N(C)C)n3)c2c1
remaining binding (binding; 1 µM): 100%

CC(=O)N1CCC(c2ccc(C(=O)NC3=NCCN3)cc2C(F)(F)F)CC1
remaining binding (cell-free assay; competition with immobilised ligand; 1 µM): 94%

c1cncc(-c2cccc(Nc3nccc(NC4CCCCC4)n3)c2)c1
remaining binding (binding; competition with immobilised ligand; 10 µM): 19%
